ChEMBL document CHEMBL3120060, “Synthesis, in vitro anticancer evaluation and in silico studies of novel imidazo[2,1-b]thiazole derivatives bearing pyrazole moieties” (2014)

Tests used:
Format in all cases: functional
[1] = tested on: SK-MEL-5; assay: Cytotoxicity against human SK-MEL-5 cells assessed as cell growth at 10 uM after 48 hrs by SRB assay; details: SK-MEL-5, 48 h, read-out: Activity
Method in brief: (§1)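 NCI-60 single-dose screen. Cell lines grown in RPMI 1640 with 5% FBS and 2 mM L-glutamine, plated at 5000–40,000 cells/well according to doubling time, then preincubated 24 h at 37 °C in 5% CO2. Compounds dissolved in DMSO, tested at 10^-5 M for 48 h. Adherent cells fixed with cold TCA (10% final) and stained with 0.4% SRB in 1% acetic acid. Growth expressed as percent of untreated control.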

[2] = tested on: U-251; assay: Cytotoxicity against human U251 cells assessed as cell growth at 10 uM after 48 hrs by SRB assay; details: U-251, 48 h, read-out: Activity
Method in brief: (§2)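 NCI-60 single-dose screen at 10^-5 M. Adherent lines are grown in RPMI 1640 with 5% FBS and 2 mM L-glutamine, seeded at 5000–40,000 cells/well by doubling time, and preincubated 24 h at 37 °C in 5% CO2. Drug is added from DMSO stock diluted in medium, then 48 h. Cells are fixed in cold TCA (final 10%) for 60 min and stained with 0.4% SRB in 1% acetic acid. Growth is expressed as % of untreated control using time-zero plates.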

[3] = tested on: T47D; assay: Cytotoxicity against human T47D cells assessed as cell growth at 10 uM after 48 hrs by SRB assay; details: read-out: Activity; method in brief: as §2
[4] = tested on: K562; assay: Cytotoxicity against human K562 cells assessed as cell growth at 10 uM after 48 hrs by SRB assay; details: K562, 48 h, read-out: Activity; method in brief: as §1
[5] = tested on: NCI-H522; assay: Cytotoxicity against human NCI-H522 cells assessed as cell growth at 10 uM after 48 hrs by SRB assay; details: NCI-H522, 48 h, read-out: Activity; method in brief: as §1
[6] = Cytotoxicity against human OVCAR5 cells assessed as cell growth at 10 uM after 48 hrs by SRB assay; details: OVCAR-5, 48 h, read-out: Activity; method in brief: as §1
[7] = tested on: CCRF-CEM; assay: Cytotoxicity against human CCRF-CEM cells assessed as cell growth at 10 uM after 48 hrs by SRB assay; details: read-out: Activity; method in brief: as §1
[8] = tested on: SF-268; assay: Cytotoxicity against human SF268 cells assessed as cell growth at 10 uM after 48 hrs by SRB assay; details: SF-268, 48 h, read-out: Activity; method in brief: as §1
[9] = tested on: MOLT-4; assay: Cytotoxicity against human MOLT4 cells assessed as cell growth at 10 uM after 48 hrs by SRB assay; details: MOLT-4, 48 h, read-out: Activity; method in brief: as §1
[10] = tested on: 786-0; assay: Cytotoxicity against human 786-0 cells assessed as cell growth at 10 uM after 48 hrs by SRB assay; details: 786-0, 48 h, read-out: Activity; method in brief: as §1
[11] = tested on: BT-549; assay: Cytotoxicity against human BT549 cells assessed as cell growth at 10 uM after 48 hrs by SRB assay; details: BT-549, 48 h, read-out: Activity; method in brief: as §1
[12] = tested on: NCI-H23; assay: Cytotoxicity against human NCI-H23 cells assessed as cell growth at 10 uM after 48 hrs by SRB assay; details: NCI-H23, 48 h, read-out: Activity; method in brief: as §1
[13] = tested on: HT-29; assay: Cytotoxicity against human HT-29 cells assessed as cell growth at 10 uM after 48 hrs by SRB assay; details: HT-29, 48 h, read-out: Activity; method in brief: as §1
[14] = tested on: A498; assay: Cytotoxicity against human A498 cells assessed as cell growth at 10 uM after 48 hrs by SRB assay; details: A498, 48 h, read-out: Activity; method in brief: as §1
[15] = tested on: HCC 2998; assay: Cytotoxicity against human HCC2998 cells assessed as cell growth at 10 uM after 48 hrs by SRB assay; details: HCC 2998, 48 h, read-out: Activity; method in brief: as §1
[16] = Cytotoxicity against human UO31 cells assessed as cell growth at 10 uM after 48 hrs by SRB assay; details: UO-31, 48 h, read-out: Activity; method in brief: as §2
[17] = tested on: COLO 205; assay: Cytotoxicity against human COLO205 cells assessed as cell growth at 10 uM after 48 hrs by SRB assay; details: COLO 205, 48 h, read-out: Activity; method in brief: as §1
[18] = tested on: LOX IMVI; assay: Cytotoxicity against human LOXIMVI cells assessed as cell growth at 10 uM after 48 hrs by SRB assay; details: read-out: Activity; method in brief: as §1
[19] = tested on: Malme-3M; assay: Cytotoxicity against human MALME-3M cells assessed as cell growth at 10 uM after 48 hrs by SRB assay; details: read-out: Activity; method in brief: as §1
[20] = tested on: A549; assay: Cytotoxicity against human A549 cells assessed as cell growth at 10 uM after 48 hrs by SRB assay; details: A549, 48 h, read-out: Activity; method in brief: as §1
[21] = Cytotoxicity against human OVCAR4 cells assessed as cell growth at 10 uM after 48 hrs by SRB assay; details: OVCAR-4, 48 h, read-out: Activity; method in brief: as §1
[22] = tested on: PC-3; assay: Cytotoxicity against human PC3 cells assessed as cell growth at 10 uM after 48 hrs by SRB assay; details: PC-3, 48 h, read-out: Activity; method in brief: as §1
[23] = tested on: KM12; assay: Cytotoxicity against human KM12 cells assessed as cell growth at 10 uM after 48 hrs by SRB assay; details: KM12, 48 h, read-out: Activity; method in brief: as §1
[24] = Cytotoxicity against human UACC257 cells assessed as cell growth at 10 uM after 48 hrs by SRB assay; details: UACC-257, 48 h, read-out: Activity; method in brief: as §2
[25] = tested on: SK-OV-3; assay: Cytotoxicity against human SKOV3 cells assessed as cell growth at 10 uM after 48 hrs by SRB assay; details: SK-OV-3, 48 h, read-out: Activity; method in brief: as §1
[26] = tested on: SR; assay: Cytotoxicity against human SR cells assessed as cell growth at 10 uM after 48 hrs by SRB assay; details: read-out: Activity
Method in brief: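 Leukemia line, NCI-60 single-dose screen at 10^-5 M. Cells are grown in RPMI 1640 with 5% FBS and 2 mM L-glutamine, plated by doubling time, and preincubated 24 h at 37 °C with 5% CO2. After 48 h drug exposure, settled cells are fixed with 80% TCA (final 16%) and stained with SRB. Percent growth is calculated against untreated control and time-zero plates.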

[27] = tested on: HCT-116; assay: Cytotoxicity against human HCT116 cells assessed as cell growth at 10 uM after 48 hrs by SRB assay; details: HCT-116, 48 h, read-out: Activity; method in brief: as §1
[28] = tested on: TK-10; assay: Cytotoxicity against human TK10 cells assessed as cell growth at 10 uM after 48 hrs by SRB assay; details: TK-10, 48 h, read-out: Activity; method in brief: as §2
[29] = tested on: MDA-MB-231; assay: Cytotoxicity against human MDA-MB-231 cells assessed as cell growth at 10 uM after 48 hrs by SRB assay; details: MDA-MB-231, 48 h, read-out: Activity; method in brief: as §1
[30] = tested on: SF-295; assay: Cytotoxicity against human SF295 cells assessed as cell growth at 10 uM after 48 hrs by SRB assay; details: SF-295, 48 h, read-out: Activity; method in brief: as §1
[31] = tested on: SNB-19; assay: Cytotoxicity against human SNB19 cells assessed as cell growth at 10 uM after 48 hrs by SRB assay; details: SNB-19, 48 h, read-out: Activity; method in brief: as §1

SMILES | growth at 10 µM [1] [%] | growth at 10 µM [2] [%] | growth at 10 µM [3] [%] | growth at 10 µM [4] [%] | growth at 10 µM [5] [%] | growth at 10 µM [6] [%] | growth at 10 µM [7] [%] | growth at 10 µM [8] [%] | growth at 10 µM [9] [%] | growth at 10 µM [10] [%] | growth at 10 µM [11] [%] | growth at 10 µM [12] [%] | growth at 10 µM [13] [%] | growth at 10 µM [14] [%] | growth at 10 µM [15] [%] | growth at 10 µM [16] [%] | growth at 10 µM [17] [%] | growth at 10 µM [18] [%] | growth at 10 µM [19] [%] | growth at 10 µM [20] [%] | also measured
Cc1cc(C)n(-c2cn3c(-c4ccccc4)csc3n2)n1 | 94.2 | 94.7 | 87.2 | 76.8 | 88.4 | 95.4 | 95.4 | 98.4 | 93.9 | 98 | 95.3 | 95.4 | 97.6 | 111 | 105 | 59.2 | 106 | 91.9 | 94.1 | 99 | growth at 10 µM [21]: 93%; growth at 10 µM [22]: 88.7%; growth at 10 µM [23]: 104%; growth at 10 µM [24]: 105%; growth at 10 µM [25]: 89.9%; growth at 10 µM [26]: 80.9%; growth at 10 µM [27]: 101%; growth at 10 µM [28]: 124%; growth at 10 µM [29]: 86.3%; growth at 10 µM [30]: 77.5%; growth at 10 µM [31]: 96.5%
O=C1CN2C(c3ccc(Cl)cc3)=CSC2=N1 | 105 | 94.3 | 92.1 | 79.7 | 87.5 | 97 | 91.5 | 100 | 79.1 | 94 | 89 | 104 | 88.4 | 70.2 | 101 | 92.7 | 108 | 98.9 | 99.3 | 92.5 | growth at 10 µM [21]: 90.3%; growth at 10 µM [22]: 101%; growth at 10 µM [23]: 100%; growth at 10 µM [24]: 96.3%; growth at 10 µM [25]: 98.2%; growth at 10 µM [26]: 77.8%; growth at 10 µM [27]: 97.1%; growth at 10 µM [28]: 79.9%; growth at 10 µM [29]: 102%; growth at 10 µM [30]: 80%; growth at 10 µM [31]: 100%
